Assay results from ChEMBL document CHEMBL1955830, “Substituted azaquinazolinones as modulators of GHSr-1a for the treatment of type II diabetes and obesity” (Bioorg Med Chem Lett, 2012).

Legend:
[1] = Antagonist activity at mouse GSH-R1a receptor expressed in HEK293 cells assessed as inhibition of ghrelin-induced calcium mobilization after 5 mins by FLIPR assay; type: functional, cell-based; settings: HEK293, 5 min
Method in brief: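 Functional antagonism was measured as IC50 in a FLIPR Ca2+ mobilisation assay.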

[2] = Oral bioavailability in Sprague-Dawley rat at 1 mg/kg; type: ADME, organism-based; settings: in vivo, 3 mg/kg, in the assay text read “3 mg/kg” for “1 mg/kg”
Method in brief: (§1)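 Male Sprague-Dawley rats were dosed with compound formulated in 20% trappsol in water for injection as the vehicle.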

[3] = AUC in Sprague-Dawley rat at 1 mg/kg, iv; type: ADME, organism-based; design: dose 1 mg/kg, route intravenous; settings: plasma; method in brief: as §1
[4] = AUC in Sprague-Dawley rat at 3 mg/kg, po; type: ADME, organism-based; design: dose 3 mg/kg, route oral; settings: plasma; method in brief: as §1
[5] = target: Growth hormone secretagogue receptor type 1 (Homo sapiens, UniProt Q92847); assay: Displacement of [125I]-Ghrelin from human GHSR membranes overexpressing GSH-R1a by scintillation counting
Method in brief: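 Binding affinity (Ki) at GHS-R1a was measured by 125I-ghrelin displacement using commercial human GHS-R1a membranes.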

Rattus norvegicus = assay: Clearance in Sprague-Dawley rat at 1 mg/kg, iv; type: ADME, organism-based; design: dose 1 mg/kg, route intravenous; settings: in vivo; method in brief: as §1
[6] = Half life in Sprague-Dawley rat at 1 mg/kg, iv; type: ADME, organism-based; design: dose 1 mg/kg, route intravenous; settings: in vivo; method in brief: as §1
[7] = Volume of distribution at steady state in Sprague-Dawley rat at 1 mg/kg, iv; type: ADME, organism-based; design: dose 1 mg/kg, route intravenous; settings: in vivo, read-out: Vdss; method in brief: as §1
[8] = target: 5-hydroxytryptamine receptor 2B (Homo sapiens) (UniProt P41595); assay: Inhibition of 5-HT2B at 10 uM
[9] = target: T1, Muscarinic acetylcholine receptor M1 (Homo sapiens) (UniProt P11229); assay: Inhibition of muscarinic M1 receptor at 10 uM
T1 sequence (whole entry): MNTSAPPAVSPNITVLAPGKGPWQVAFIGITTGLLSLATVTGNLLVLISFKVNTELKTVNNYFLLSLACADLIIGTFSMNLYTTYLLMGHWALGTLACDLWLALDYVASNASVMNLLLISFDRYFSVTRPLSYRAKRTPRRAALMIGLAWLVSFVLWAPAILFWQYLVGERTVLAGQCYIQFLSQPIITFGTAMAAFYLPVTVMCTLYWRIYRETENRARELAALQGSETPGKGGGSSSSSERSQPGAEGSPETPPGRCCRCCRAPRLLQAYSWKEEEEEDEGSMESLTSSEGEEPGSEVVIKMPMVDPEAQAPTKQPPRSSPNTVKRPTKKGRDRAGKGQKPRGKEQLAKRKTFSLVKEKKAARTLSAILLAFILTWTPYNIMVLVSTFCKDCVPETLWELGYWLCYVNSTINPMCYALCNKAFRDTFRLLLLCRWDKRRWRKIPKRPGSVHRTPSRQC

[10] = target: T2, Muscarinic acetylcholine receptor M2 (Homo sapiens) (UniProt P08172); assay: Inhibition of muscarinic M2 receptor at 10 uM
T2 sequence (whole entry): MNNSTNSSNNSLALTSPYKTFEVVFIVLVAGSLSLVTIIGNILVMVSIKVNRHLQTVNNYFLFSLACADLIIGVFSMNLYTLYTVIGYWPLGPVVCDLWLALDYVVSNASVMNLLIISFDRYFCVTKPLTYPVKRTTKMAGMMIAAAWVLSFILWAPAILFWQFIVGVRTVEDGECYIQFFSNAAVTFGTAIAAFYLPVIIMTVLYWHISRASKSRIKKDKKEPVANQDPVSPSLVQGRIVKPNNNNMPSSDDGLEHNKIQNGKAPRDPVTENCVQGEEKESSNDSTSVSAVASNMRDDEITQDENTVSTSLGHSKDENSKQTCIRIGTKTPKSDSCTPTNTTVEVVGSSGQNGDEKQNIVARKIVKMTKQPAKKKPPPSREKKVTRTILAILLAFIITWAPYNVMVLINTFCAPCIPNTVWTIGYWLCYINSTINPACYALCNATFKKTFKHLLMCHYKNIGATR

[11] = target: Voltage-gated inwardly rectifying potassium channel KCNH2 (Homo sapiens, UniProt Q12809); assay: Inhibition of human Erg by patch clamp assay; settings: for pIC50: human
hERG (KCNH2) = hERG (KCNH2) (Homo sapiens, UniProt Q12809); assay: in vitro
Chain of hERG (KCNH2) (Q12809 whole entry): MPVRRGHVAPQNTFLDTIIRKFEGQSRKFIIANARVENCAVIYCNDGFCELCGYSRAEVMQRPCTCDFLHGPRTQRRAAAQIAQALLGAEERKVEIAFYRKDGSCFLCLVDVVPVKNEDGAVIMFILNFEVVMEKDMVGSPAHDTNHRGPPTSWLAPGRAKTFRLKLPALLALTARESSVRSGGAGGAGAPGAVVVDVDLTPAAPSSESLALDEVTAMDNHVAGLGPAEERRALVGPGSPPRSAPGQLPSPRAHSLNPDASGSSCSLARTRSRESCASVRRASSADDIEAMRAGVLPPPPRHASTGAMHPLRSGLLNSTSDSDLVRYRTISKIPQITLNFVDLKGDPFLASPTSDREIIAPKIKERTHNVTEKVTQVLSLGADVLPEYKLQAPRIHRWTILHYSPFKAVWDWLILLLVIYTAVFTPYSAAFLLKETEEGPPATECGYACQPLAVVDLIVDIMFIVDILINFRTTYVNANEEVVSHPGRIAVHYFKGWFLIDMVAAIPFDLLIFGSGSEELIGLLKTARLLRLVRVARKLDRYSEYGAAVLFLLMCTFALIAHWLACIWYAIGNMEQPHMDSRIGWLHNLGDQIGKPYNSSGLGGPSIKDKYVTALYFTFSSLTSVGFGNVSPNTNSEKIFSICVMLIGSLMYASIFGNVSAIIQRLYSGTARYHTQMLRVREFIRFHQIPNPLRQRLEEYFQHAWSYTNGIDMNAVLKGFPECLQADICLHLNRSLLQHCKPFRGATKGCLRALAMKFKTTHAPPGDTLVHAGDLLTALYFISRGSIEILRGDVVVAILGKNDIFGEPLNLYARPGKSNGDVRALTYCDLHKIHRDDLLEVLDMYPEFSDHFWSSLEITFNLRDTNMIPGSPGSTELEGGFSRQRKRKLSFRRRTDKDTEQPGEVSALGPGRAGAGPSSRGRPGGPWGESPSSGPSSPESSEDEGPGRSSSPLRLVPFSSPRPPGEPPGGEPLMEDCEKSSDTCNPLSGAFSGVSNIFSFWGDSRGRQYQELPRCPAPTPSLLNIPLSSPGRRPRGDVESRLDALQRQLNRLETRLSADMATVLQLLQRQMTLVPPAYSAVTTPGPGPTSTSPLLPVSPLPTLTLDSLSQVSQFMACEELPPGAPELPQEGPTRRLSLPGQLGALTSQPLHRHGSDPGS

Chain of Voltage-gated inwardly rectifying potassium channel KCNH2 (Q12809 whole entry): as above
Chain of Growth hormone secretagogue receptor type 1 (Q92847 whole entry): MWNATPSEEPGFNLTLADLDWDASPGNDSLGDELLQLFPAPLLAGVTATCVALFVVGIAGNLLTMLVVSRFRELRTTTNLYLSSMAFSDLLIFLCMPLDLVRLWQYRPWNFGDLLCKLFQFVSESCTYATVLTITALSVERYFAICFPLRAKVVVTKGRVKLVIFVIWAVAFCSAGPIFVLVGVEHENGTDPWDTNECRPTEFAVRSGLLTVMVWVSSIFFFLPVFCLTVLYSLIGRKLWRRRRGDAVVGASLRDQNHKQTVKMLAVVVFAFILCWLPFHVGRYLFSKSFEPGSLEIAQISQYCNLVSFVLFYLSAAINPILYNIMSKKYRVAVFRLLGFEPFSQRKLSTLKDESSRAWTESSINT
Chain of 5-hydroxytryptamine receptor 2B (Homo sapiens) (P41595 whole entry): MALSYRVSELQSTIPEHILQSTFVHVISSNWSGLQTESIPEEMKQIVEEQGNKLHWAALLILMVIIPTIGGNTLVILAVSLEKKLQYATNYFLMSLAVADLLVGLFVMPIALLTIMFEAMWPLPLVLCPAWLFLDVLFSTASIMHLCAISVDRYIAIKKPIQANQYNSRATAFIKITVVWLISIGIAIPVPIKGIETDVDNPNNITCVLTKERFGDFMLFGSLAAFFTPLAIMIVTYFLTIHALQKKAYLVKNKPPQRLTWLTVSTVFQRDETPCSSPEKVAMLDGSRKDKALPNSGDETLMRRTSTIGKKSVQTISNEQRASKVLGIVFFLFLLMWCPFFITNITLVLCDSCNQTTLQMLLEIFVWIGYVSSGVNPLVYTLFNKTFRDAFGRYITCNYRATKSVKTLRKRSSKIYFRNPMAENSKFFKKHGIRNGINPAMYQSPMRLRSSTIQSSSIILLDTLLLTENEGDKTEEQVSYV

| IC50 [1] [nM] | Ki [5] [nM] | SMILES | also measured |
| --- | --- | --- | --- |
| 185 | 2 | Cc1nc2ccc(Oc3ccc(F)cc3)nc2c(=O)n1C[C@H]1CCCN(C(C)C)C1 | bioavailability [2]: 60%; AUC [3]: 0.523 µg·h/mL; AUC [4]: 0.941 µg·h/mL; clearance (Rattus norvegicus): 1.92 L/h/kg; half-life [6]: 7.16 h; Vd [7]: 11.9 L/kg |
| 5.7 | 0.26 | Cc1nc2ncc(Oc3ccc4ncsc4c3)nc2c(=O)n1C[C@H]1CCCN(C(C)C)C1 |  |
| 141 | 1 | Cc1nc2ccc(Oc3ccc(F)cc3)cc2c(=O)n1C[C@H]1CCCN(C(C)C)C1 | inhibition [8]: > 50%; inhibition [9]: > 50%; inhibition [10]: > 50% |
| 51.8 | 5 | Cc1nc2ncc(Oc3ccc4c(c3)ncn4C)nc2c(=O)n1C[C@H]1CCCN(C(C)C)C1 |  |
| 146 | 0.2 | Cc1nc2cnc(Oc3ccc(Cl)cc3F)cc2c(=O)n1C[C@H]1CCCN(C(C)C)C1 | selectivity ratio (hERG (KCNH2)): 10; IC50 [11]: 130 nM; pIC50 [11]: 6.89 |
| 26 | 0.16 | Cc1nc2ncc(Oc3ccc(Br)cc3F)cc2c(=O)n1C[C@H]1CCCN(C(C)C)C1 | IC50 [11]: 1300 nM |
| 587 | 3.1 | Cc1nc2ncc(Oc3ccc(F)cc3)nc2c(=O)n1C[C@H]1CCCN(C(C)C)C1 | bioavailability [2]: 33%; AUC [3]: 1.17 µg·h/mL; AUC [4]: 1.17 µg·h/mL; clearance (Rattus norvegicus): 0.78 L/h/kg; half-life [6]: 3.01 h; Vd [7]: 2.87 L/kg |
| 86.5 | 0.3 | Cc1nc2cnc(Oc3ccc4c(c3)OCO4)cc2c(=O)n1C[C@H]1CCCN(C(C)C)C1 |  |
| 357 | 6.7 | Cc1nc2ncc(Oc3ccc(F)cc3)cc2c(=O)n1C[C@H]1CCCN(C(C)C)C1 |  |
| 137 | 0.5 | Cc1nc2cnc(Oc3ccc4c(c3)ncn4C)cc2c(=O)n1C[C@H]1CCCN(C(C)C)C1 |  |
| 1440 | 6.6 | Cc1nc2cnc(Oc3ccc(F)c4cccnc34)cc2c(=O)n1C[C@H]1CCCN(C(C)C)C1 | IC50 [11]: 9400 nM |
| 29.2 | 0.1 | Cc1nc2cnc(Oc3ccc4ncsc4c3)cc2c(=O)n1C[C@H]1CCCN(C(C)C)C1 | IC50 [11]: 2400 nM; pIC50 [11]: 5.62 |
| 16.5 | 1.5 | Cc1nc2ncc(Oc3ccc4c(c3)OCO4)nc2c(=O)n1C[C@H]1CCCN(C(C)C)C1 |  |
| 19.2 | 0.9 | Cc1nc2ccc(Oc3ccc4c(c3)OCO4)nc2c(=O)n1C[C@H]1CCCN(C(C)C)C1 |  |
| 2.7 | 0.01 | Cc1nc2ccc(Oc3ccc4ncsc4c3)nc2c(=O)n1C[C@H]1CCCN(C(C)C)C1 |  |
| 399 | 3.4 | Cc1nc2cnc(Oc3ccc(F)cc3)cc2c(=O)n1C[C@H]1CCCN(C(C)C)C1 |  |
| 1.17 | 0.05 | Cc1nc2ncc(Oc3ccc(Br)cc3F)nc2c(=O)n1C[C@H]1CCCN(C(C)C)C1 |  |

Further lines, the molecule ahead of its results:

| SMILES | IC50 [1] [nM] | Ki [5] [nM] | also measured |
| --- | --- | --- | --- |
| Cc1nc2ccc(Oc3ccc(-c4ccccc4)cc3)nc2c(=O)n1C[C@H]1CCCN(C(C)C)C1 | 37.7 | 0.4 |  |
| COc1ccc2cccc(Oc3ccc4nc(C)n(C[C@H]5CCCN(C(C)C)C5)c(=O)c4n3)c2n1 | 118 | 3.1 |  |
| Nc1nc(N)c(-c2ccc(NC(=O)C3CC3)cc2)c(COCc2ccccc2)n1 | 188 |  |  |
| Cc1nc2ccc(Oc3ccc(F)c4cccnc34)nc2c(=O)n1C[C@H]1CCCN(C(C)C)C1 | 131 | 2.6 | IC50 [11]: 130 nM |
| COc1ccc(Cn2c(CCc3c[nH]c4ccccc34)nnc2[C@@H](Cc2c[nH]c3ccccc23)NC(=O)[C@@H]2CCCN2)c(OC)c1 | 5.6 |  |  |
| Cc1nc2ncc(Oc3ccc(Cl)cc3F)nc2c(=O)n1C[C@H]1CCCN(C(C)C)C1 | 102 | 0.6 |  |
| Cc1nc2ccc(Oc3ccc(Br)cc3F)nc2c(=O)n1C[C@H]1CCCN(C(C)C)C1 | 2.3 | 0.01 |  |
| Cc1nc2ncc(Oc3ccc(-c4ccccc4)cc3)nc2c(=O)n1C[C@H]1CCCN(C(C)C)C1 | 80 | 0.27 |  |
| Cc1nc2ccc(Oc3ccc(Cl)cc3F)nc2c(=O)n1C[C@H]1CCCN(C(C)C)C1 | 2 | 0.2 | bioavailability [2]: 35%; AUC [3]: 0.695 µg·h/mL; AUC [4]: 0.736 µg·h/mL; clearance (Rattus norvegicus): 1.44 L/h/kg; half-life [6]: 4.71 h; Vd [7]: 6.64 L/kg |
| Cc1nc2ncc(Oc3ccc(F)c4cccnc34)nc2c(=O)n1C[C@H]1CCCN(C(C)C)C1 | 142 | 1.9 | IC50 [11]: > 33000 nM |
| Cc1nc2cnc(Oc3cccc4cccnc34)cc2c(=O)n1C[C@H]1CCCN(C(C)C)C1 |  |  | IC50 [11]: 25100 nM; pIC50 [11]: 4.6 |
| Cc1nc2ncc(Oc3ccc(-c4ccccc4)cc3)cc2c(=O)n1C[C@H]1CCCN(C(C)C)C1 | 131 | 1.7 |  |
